Test results published in ChEMBL document CHEMBL4699586, “Synthesis and biological evaluation of NQO1-activated prodrugs of podophyllotoxin as antitumor agents” (Bioorg Med Chem, 2020).
The source made the active and inactive calls. No cut-off for these calls is given here.

What was measured:
[1] = Toxicity in BALB/c mouse xenografted with human HepG2 cells assessed as damage in liver at 5 to 10 mg/kg, ip administered every other day for 17 consecutive days and measured on day 17 by H&E staining based light microscopic analysis; type: organism-based; details: in vivo, 408 h, dose 5-10 mg/kg, time 17 day
How it was run: (§1)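 Six-week-old BALB/c nude mice carrying s.c. HepG2 tumours (5×10⁶ cells in PBS) randomized at 70–100 mm³, 6 per group; i.p. dosing every other day for 17 days in 5% DMSO/40% PEG300/5% Tween 80/50% saline; day-17 organs fixed in 4% paraformaldehyde, paraffin-embedded, H&E stained, light microscopy versus control.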

[2] = Toxicity in BALB/c mouse xenografted with human HepG2 cells assessed as damage in kidney at 5 to 10 mg/kg, ip administered every other day for 17 consecutive days and measured on day 17 by H&E staining based light microscopic analysis; type: organism-based; details: in vivo, 408 h, dose 5-10 mg/kg, time 17 day; how it was run: as §1
A549 [3] = assay: Cytotoxicity against hypoxia-induced human A549 cells assessed as reduction in cell viability incubated for 48 hrs by MTT assay; type: functional, cell-based; details: A549, 48 h
How it was run: (§2)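 Cell lines A549, HepG2, hypoxic A549/Hyp and HepG2/Hyp, taxol-resistant A549/T, and normal LO2. Log-phase cells allowed to adhere in 96-well plates, then exposed to compound for 48 h. MTT added for 2–3 h. Formazan dissolved in DMSO and absorbance read at 570 nm; IC50 derived.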

HepG2 [4] = assay: Induction of apoptosis in human HepG2 cells assessed as viable cells at 50 nM incubated for 24 hrs by annexin V-FITC and propidium iodide based flow cytometry analysis (reference value: 95.66 %); type: functional; details: read-out: Activity
[5] = Selectivity index, ratio of IC50 for NQO1-deficient human L02 cells to IC50 for human HepG2 cells overexpressing NQO1 incubated for 48 hrs by MTT assay
How it was run: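 IC50 in LO2 divided by IC50 in HepG2. Both from MTT after 48 h exposure, with absorbance read at 570 nm.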

Sus scrofa [6] = species: Sus scrofa; assay: Inhibition of porcine tubulin polymerization at 3 uM in presence of NQO1 and NADPH measured for 1 hr for every 30 sec
How it was run: (§3)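 Commercial tubulin polymerization kit run per manufacturer; test agent at 3 μM with vehicle control, with or without added NQO1 depending on group; absorbance at 340 nm read every 30 s for 1 h to give polymerization/depolymerization kinetic curves.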

HepG2 [7] = assay: Induction of apoptosis in human HepG2 cells assessed as early apoptotic cells at 50 nM incubated for 24 hrs by annexin V-FITC and propidium iodide based flow cytometry analysis (reference value: 1.84 %); type: functional
[8] = target: T1, NAD(P)H dehydrogenase [quinone] 1 (Homo sapiens, UniProt P15559); assay: Prodrug release assessed as recombinant NQO1 (unknown origin)-mediated N-(4-methylenecyclohexa-2,5-dienylidene)methanamine formation formation at 20 uM measured after 30 mins in presence of NADPH by HRMS analysis; type: ADME; details: 0.5 h
T1 sequence (P15559 whole entry, the tested form may be a part): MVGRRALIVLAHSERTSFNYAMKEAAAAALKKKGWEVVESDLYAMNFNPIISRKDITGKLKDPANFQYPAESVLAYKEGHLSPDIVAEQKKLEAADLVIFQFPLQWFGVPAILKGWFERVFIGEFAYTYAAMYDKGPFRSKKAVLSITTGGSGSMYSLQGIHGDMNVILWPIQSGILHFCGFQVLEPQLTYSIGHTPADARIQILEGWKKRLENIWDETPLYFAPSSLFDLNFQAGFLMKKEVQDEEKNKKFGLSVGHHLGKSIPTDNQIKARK
How it was run: (§4)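 Recombinant NQO1 (final 10 μg/mL) added to start reaction in 10 mM PBS with 2% Tween 80, 100 μM NADPH and 20 μM prodrug. Incubated at 37 °C, stopped with cold acetonitrile and centrifuged cold. Supernatant analysed by HRMS for release fragments.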

HepG2 [9] = assay: Induction of apoptosis in human HepG2 cells assessed as necrotic cells at 50 nM incubated for 24 hrs by annexin V-FITC and propidium iodide based flow cytometry analysis (reference value: 0.94 %); type: functional
[10] = Metabolic stability in human liver S9 fraction at 10 uM incubated for 9 hrs in presence of NADPH by HPLC analysis; type: ADME, subcellular; details: s9, 9 h
How it was run: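 Pooled human liver S9 fraction (0.5 mg) in 10 mM PBS pH 7.4 with 2% Tween 80, substrate 10 μM, 37 °C; started with 100 μM NADPH, quenched with cold acetonitrile at 0–540 min; centrifuged supernatant analysed by HPLC, UV 292 nm; triplicate.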

[11] = Toxicity in BALB/c mouse xenografted with human HepG2 cells assessed as body weight reduction at 10 mg/kg, ip administered every other day for 17 consecutive days and measured on day 17; type: organism-based; details: in vivo, 408 h, time 17 day
How it was run: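 HepG2 xenografts in 6-week BALB/c nude mice (s.c., 5×10⁶ cells), grouped at 70–100 mm³, n=6; i.p. dosing every other day for 17 days in 5% DMSO/40% PEG300/5% Tween 80/50% saline vehicle; body weight recorded every 2 days.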

[12] = target: T1, NAD(P)H dehydrogenase [quinone] 1; assay: Prodrug release assessed as recombinant NQO1 (unknown origin)-mediated 6-hydroxy-4,4,5,7-tetramethylchroman-2-one formation formation at 20 uM measured after 30 mins in presence of NADPH by HRMS analysis; type: ADME; details: 0.5 h; how it was run: as §4
Tubulin (Homo sapiens) = Tubulin (Homo sapiens) (UniProt P68371+Q9H4B7+P0DPH7+P68366+Q13509+Q71U36+P04350+Q3ZCM7+P07437+P68363+Q9BQE3+Q6PEY2+Q13885+Q9BVA1+Q9BUF5); assay: Inhibition of microtubule assembly in human HepG2 cells at 50 nM incubated for 48 hrs by immunofluorescence microscopic analysis; type: cell-based
How it was run: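 HepG2 seeded 12 h at 37 °C, 5% CO₂, then exposed 48 h alongside DMSO vehicle; methanol-fixed, permeabilized in 0.5% Triton X-100/PBS, α-tubulin primary antibody overnight at 4 °C, fluorescent secondary 1 h, DAPI nuclear counterstain; fluorescence microscopy imaging of microtubule networks.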

[13] = Metabolic stability in rat plasma at 10 uM incubated for 9 hrs in presence of NADPH by HPLC analysis; type: ADME, cell-free
How it was run: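 Rat plasma deproteinized by vortexing and centrifugation (10000 rpm, 5 min); supernatant incubated with 10 μM substrate plus 2% Tween 80 at 37 °C for 0–540 min; after centrifugation, supernatant analysed by HPLC (UV 292 nm); run in triplicate.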

Sus scrofa [14] = species: Sus scrofa; assay: Inhibition of porcine tubulin polymerization at 3 uM measured every 30 secs for 1 hr; how it was run: as §3
[15] = Stability of the compound in PBS buffer at 10 uM at pH 5 to 9 incubated for 9 hrs in presence of NADPH by HPLC analysis; type: physicochemical; details: pH 5, 9 h
How it was run: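 No NQO1 present; 10 μM substrate with 100 μM NADPH in PBS containing 2% Tween 80 across pH values 5–9 at 37 °C; timed samples quenched with cold acetonitrile, centrifuged, and quantified by C18 HPLC with UV detection at 292 nm; triplicate.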

HepG2 [16] = assay: Cytotoxicity against hypoxia-induced human HepG2 cells assessed as reduction in cell viability incubated for 48 hrs by MTT assay; type: functional, cell-based; details: HepG2, 48 h; how it was run: as §2
[17] = target: T1, NAD(P)H dehydrogenase [quinone] 1; assay: Prodrug release assessed as recombinant NQO1 (unknown origin)-mediated podophyllotoxin formation at 20 uM measured after 30 mins in presence of NADPH by HRMS analysis; type: ADME; details: 0.5 h; how it was run: as §4
A549 [18] = assay: Cytotoxicity against taxol-resistant human A549 cells assessed as reduction in cell viability incubated for 48 hrs by MTT assay; type: functional, cell-based; details: A549, 48 h; how it was run: as §2
[19] = Toxicity in BALB/c mouse xenografted with human HepG2 cells assessed as damage in spleen at 5 to 10 mg/kg, ip administered every other day for 17 consecutive days and measured on day 17 by H&E staining based light microscopic analysis; type: organism-based; details: in vivo, 408 h, dose 5-10 mg/kg, time 17 day; how it was run: as §1
L02 = assay: Cytotoxicity against NQO1-deficient human L02 cells assessed as reduction in cell viability incubated for 48 hrs by MTT assay; type: cell-based; details: L02, 48 h; how it was run: as §2
A549 [20] = assay: Cytotoxicity against human A549 cells overexpressing NQO1 assessed as reduction in cell viability incubated for 48 hrs by MTT assay; type: functional, cell-based; details: A549, 48 h; how it was run: as §2
[21] = Toxicity in BALB/c mouse xenografted with assessed as damage in heart at 5 to 10 mg/kg, ip administered every other day for 17 consecutive days and measured on day 17 by H&E staining based light microscopic analysis; type: organism-based; details: in vivo, 408 h, dose 5-10 mg/kg, time 17 day; how it was run: as §1
[22] = Toxicity in BALB/c mouse xenografted with human HepG2 cells assessed as damage in lung at 5 to 10 mg/kg, ip administered every other day for 17 consecutive days and measured on day 17 by H&E staining based light microscopic analysis; type: organism-based; details: in vivo, 408 h, dose 5-10 mg/kg, time 17 day; how it was run: as §1
HepG2 [23] = assay: Induction of apoptosis in human HepG2 cells assessed as late apoptotic cells at 50 nM incubated for 24 hrs by annexin V-FITC and propidium iodide based flow cytometry analysis (reference value: 1.56 %); type: functional
HepG2 [24] = assay: Induction of cell cycle arrest in human HepG2 cells assessed as increase in cells accumulation at G2/M phase at 50 nM incubated for 24 hrs by propidium iodide based flow cytometry analysis relative to control; type: functional
How it was run: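 HepG2 plated in 12-well plates for 24 h, treated with compound (50 nM) for 24 h. Harvested, washed twice in cold PBS, held in 70% ethanol for 3 h. RNase A treatment 1 h at ambient temperature, then PI stain. Phase distribution by flow cytometry, compared with DMSO control.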

HepG2 [25] = assay: Antitumor activity against human HepG2 cells xenografted in BALB/c nude mouse assessed as tumor growth suppression at 10 mg/kg, ip administered every other day for 17 consecutive days and measured on day 17 by caliper analysis relative to control; type: functional; details: 408 h, time 17 day, read-out: TGI
How it was run: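 BALB/c nude mice, 6 weeks old, given 5×10^6 HepG2 cells s.c. in sterile PBS. Randomized at tumour 70–100 mm³, 6 per group. Dosing i.p. every other day for 17 days in 5% DMSO/40% PEG300/5% Tween-80/50% saline; vehicle arm as control. Caliper volume every 2 days as V = AB²/2. Tumours excised and weighed on day 17; growth inhibition rate calculated.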

HepG2 [26] = assay: Cytotoxicity against human HepG2 cells overexpressing NQO1 assessed as reduction in cell viability incubated for 48 hrs by MTT assay; type: functional, cell-based; details: HepG2, 48 h; how it was run: as §2
[27] = Toxicity in BALB/c mouse xenografted with human HepG2 cells assessed as animal death at 10 mg/kg, ip administered every other day for 17 consecutive days and measured on day 17; type: organism-based; details: in vivo, 408 h, time 17 day
How it was run: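 HepG2 s.c. xenografts in BALB/c nude mice, 6 per group. Compound given i.p. every other day for 17 days in 5% DMSO/40% PEG300/5% Tween-80/50% saline. Deaths recorded over the experimental period. Body weight monitored every 2 days.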

Compound | IC50 (A549 [3]) [nM] | viability at 0.05 µM (HepG2 [4]) [%] | Activity (HepG2 [7]) [%] | Activity (HepG2 [9]) [%] | IC50 (HepG2 [16]) [nM] | IC50 (A549 [18]) [nM] | IC50 (L02) [nM] | IC50 (A549 [20]) [nM] | Activity (HepG2 [23]) [%] | IC50 (HepG2 [26]) [nM] | other results
COc1cc([C@@H]2c3cc4c(cc3[C@@H](OC(=O)OCc3ccc(N(C)C(=O)CC(C)(C)C5=C(C)C(=O)C(C)=C(C)C5=O)cc3)[C@H]3COC(=O)[C@H]23)OCO4)cc(OC)c1OC | 185 | 63.5 | 1.74 | 18.99 | 113 | 197 | 312 | 100 | 15.76 | 84 | Activity [1]: Non-Toxic; Activity [2]: Non-Toxic; Ratio IC50 [5]: 3.72; inhibition (Sus scrofa [6]): Active; Drug metabolism [8]: Metabolite_Detected; Stabilty [10]: Stable; Activity [11]: Non-Toxic; Drug metabolism [12]: Metabolite_Detected; inhibition (Tubulin (Homo sapiens)): Active; Stabilty [13]: Stable; inhibition (Sus scrofa [14]): inactive; Stabilty [15]: Stable; Drug metabolism [17]: Metabolite_Detected; Activity [19]: Non-Toxic; Activity [21]: Non-Toxic; Activity [22]: Non-Toxic; Activity (HepG2 [24]): 27.3%; inhibition in vivo at 10 mg/kg (HepG2 [25]): 64%
COc1cc([C@@H]2c3cc4c(cc3[C@@H](OC(=O)CC(C)(C)C3=C(C)C(=O)C(C)=C(C)C3=O)[C@H]3COC(=O)[C@H]23)OCO4)cc(OC)c1OC | 315 | – | – | – | 193 | 302 | 228 | 160 | – | 107 | –
COc1cc([C@@H]2c3cc4c(cc3[C@@H](OC(=O)OCc3ccc(NC(=O)CC(C)(C)C5=C(C)C(=O)C(C)=C(C)C5=O)cc3)[C@H]3COC(=O)[C@H]23)OCO4)cc(OC)c1OC | 596 | – | – | – | 425 | 574 | 452 | 274 | – | 262 | –
COc1cc([C@@H]2c3cc4c(cc3[C@H](O)[C@H]3COC(=O)[C@H]23)OCO4)cc(OC)c1OC [PODOFILOX] | 291 | 83.7 | 2.88 | 7.38 | 209 | 338 | 85 | 105 | 6.08 | 83 | Activity [27]: Toxic
